Experiments:
OXR1 = target: T1, OXR1 (Homo sapiens, UniProt Q8N573); assay: OXR1 degradation assay using western blot; type: cell-based; details: 5 µM, 24 h, WI-38 IR-SCs and NCs
T1 sequence (Q8N573 1-874): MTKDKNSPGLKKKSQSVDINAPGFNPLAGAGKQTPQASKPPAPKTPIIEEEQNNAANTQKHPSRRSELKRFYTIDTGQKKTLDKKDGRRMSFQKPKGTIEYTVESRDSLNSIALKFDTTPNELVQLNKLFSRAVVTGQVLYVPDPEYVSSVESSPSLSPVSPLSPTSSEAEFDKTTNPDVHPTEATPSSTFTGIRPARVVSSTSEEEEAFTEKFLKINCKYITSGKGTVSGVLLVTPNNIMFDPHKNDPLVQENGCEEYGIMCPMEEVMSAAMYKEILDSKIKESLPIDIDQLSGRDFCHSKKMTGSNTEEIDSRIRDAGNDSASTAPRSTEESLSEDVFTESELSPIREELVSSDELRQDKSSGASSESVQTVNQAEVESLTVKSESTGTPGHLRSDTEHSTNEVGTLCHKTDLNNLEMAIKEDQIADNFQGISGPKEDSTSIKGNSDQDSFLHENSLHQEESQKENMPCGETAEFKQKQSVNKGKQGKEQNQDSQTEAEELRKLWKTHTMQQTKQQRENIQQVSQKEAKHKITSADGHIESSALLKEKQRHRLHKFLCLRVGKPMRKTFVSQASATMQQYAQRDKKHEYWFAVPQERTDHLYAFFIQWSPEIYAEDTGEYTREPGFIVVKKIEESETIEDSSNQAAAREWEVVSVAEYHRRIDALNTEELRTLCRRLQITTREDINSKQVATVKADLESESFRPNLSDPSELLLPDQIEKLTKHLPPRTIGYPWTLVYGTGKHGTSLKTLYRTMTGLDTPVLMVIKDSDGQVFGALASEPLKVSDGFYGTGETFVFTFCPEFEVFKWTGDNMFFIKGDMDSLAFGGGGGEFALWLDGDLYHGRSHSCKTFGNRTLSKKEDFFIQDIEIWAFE
Summary of the method: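 Low-passage (<25) WI-38 cells, plus senescent cells made by 15 Gy ¹³⁷Cs γ-irradiation (1.080 Gy/min). Both cultured at 37 °C, 5% CO2, then given 5 µM test compound or vehicle for 24 h. Lysed in RIPA with EDTA/EGTA and transferred to PVDF. Blocked with 5% nonfat milk/TBST. Probed overnight at 4 °C for OXR1 and β-actin, HRP secondaries, ECL/autoradiography. Quantified as mean ± SEM, n = 3.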

WI-38 IR-SCs = assay: Apoptosis assay, Annexin V / propidium iodide flow cytometry; type: cell-based, Human; details: QVD 10 µM with 49 1 µM, 48 h and 72 h
[1] = test system: ROS production in WI-38 IR-SCs; assay: ROS assay with dihydrorhodamine 123, flow cytometry; type: cell-based, Human; details: […] treatment, DHR 123 30 min
mice = details: cited from earlier work

Row | SMILES | OXR1 levels (western blot) (OXR1) | also measured
1 | C=C1CCCN(C(=O)/C=C/c2cc(OC)c(OC)c(OC)c2)C1=O [Compound 47, (E)-3-Methylene-1-(3-(3,4,5-trimethoxyphenyl)acryloyl)piperidin-2-one] | selectively reduced the levels of OXR1 in SCs | 
2 | CC(C)[C@H](NC(=O)c1ccc2ccccc2n1)C(=O)N[C@@H](CC(=O)O)C(=O)COc1c(F)cccc1F [QVD] |  | effect of pan-caspase inhibitor on 49-induced apoptosis and death (WI-38 IR-SCs): significantly reduced apoptosis and partially rescued SCs from 49-induced death
3 | C=C1CCN(C(=O)/C=C/c2cc(OC)c(OC)c(OC)c2)C1=O [Compound 48, (E)-3-Methylene-1-(3-(3,4,5-trimethoxyphenyl)acryloyl)pyrrolidin-2-one] | selectively reduced the levels of OXR1 in SCs | 
4 | COc1cc(/C=C/C(=O)N2CCC=CC2=O)cc(OC)c1OC [PL, piperlongumine] | abrogated the upregulation of OXR1 | ROS levels (DHR 123 fluorescence) [1]: moderate increase of the ROS levels; maximum tolerated oral dose (mice; mice, oral): > 1000 mg/kg; effective therapeutic dose for cancer (mice; oral dosing): ≥ 2.4 mg/kg
5 | C=C1CCCCN(C(=O)/C=C/c2cc(OC)c(OC)c(OC)c2)C1=O [Compound 49, (E)-3-Methylene-1-(3-(3,4,5-trimethoxyphenyl)acryloyl)azepan-2-one] | selectively reduced the levels of OXR1 in SCs | 
